Compound activity as filed in PubChem.
Hck Nef HTS – inhibitors of human Hck kinase activated by Nef. AID 463187. P08631. 220,000 tested, 0.68% active. Recombinant Hck-YEEI plus Nef, Z-Lyte FRET kinase assay. inhibition, % at 20 µM;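 active = Hck-Nef kinase inhibition above about 50%, limit read from the data; inactive = inhibition below that limit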
RanGTP-Impb inh – inhibitors of RanGTP-importin-beta interaction, primary screen, biochemical, FRET, CFP-Ran, YFP-importin-beta, homogeneous; inhibition, % (concentration not given with the values); cell-free CFP-Ran/YFP-importin-beta FRET ratio; 300,000 tested, 1.1% active;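 active = more than half of the replicate wells show a fall in the fluorescence ratio signal beyond about 16%, limit read from the data, passing the limit was not always enough; inconclusive = exactly half of the replicate wells pass the set limit; inactive = fewer than half of replicates pass the limit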
CaV13 FRET inh – Disruptors of the CACNA1D IQ motif to Ca2+-dependent inactivation inhibitor domain association, primary screening, Förster resonance energy transfer in intact living …; HEK cells, CFP/YFP FRET ICDI-IQ, plate reader, 10 min; percent FRET-ratio fall versus neutral wells; inhibition, % at 12.3 µM; 340,000 tested, 0.098% active; AID 743397;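 active = mean replicate inhibition of at least 30% and at least 1% of replicates passing that level; inconclusive = only one of the two criteria is met; inactive = neither criterion is met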
Runt-CBFb FRET – inhibitors of human RUNX1 Runt domain binding to CBFb; 220,000 tested, 0.46% active; AID 1496; Cerulean-Runt/Venus-CBFb FRET ratio 530/480, 1 h; inhibition, % at 20 µM;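 active = inhibition over about 50% at 20 µM in the single-dose screen, limit read from the data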
Target sequence (Q01196 whole entry, looked up, the tested form may be a part): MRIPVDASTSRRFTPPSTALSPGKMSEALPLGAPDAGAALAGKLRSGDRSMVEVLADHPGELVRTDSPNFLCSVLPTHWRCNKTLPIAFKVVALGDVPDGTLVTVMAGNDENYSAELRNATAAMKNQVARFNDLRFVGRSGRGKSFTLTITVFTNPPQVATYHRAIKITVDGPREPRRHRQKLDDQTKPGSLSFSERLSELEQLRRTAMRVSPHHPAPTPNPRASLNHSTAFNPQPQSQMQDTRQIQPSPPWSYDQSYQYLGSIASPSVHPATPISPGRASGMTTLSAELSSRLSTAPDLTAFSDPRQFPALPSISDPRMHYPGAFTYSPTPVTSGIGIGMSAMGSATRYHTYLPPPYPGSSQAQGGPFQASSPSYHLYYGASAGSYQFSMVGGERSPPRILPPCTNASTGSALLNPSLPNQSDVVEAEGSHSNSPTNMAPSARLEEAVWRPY
Target sequence (Q13951 whole entry, looked up, the tested form may be a part): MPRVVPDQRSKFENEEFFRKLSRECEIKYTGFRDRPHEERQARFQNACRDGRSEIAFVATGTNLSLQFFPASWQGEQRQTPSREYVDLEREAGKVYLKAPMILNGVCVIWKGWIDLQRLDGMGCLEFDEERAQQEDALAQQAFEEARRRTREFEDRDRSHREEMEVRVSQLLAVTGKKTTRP
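Measured by: fluorescence energy transfer, 422 nm excitation, 530/480 nm emission; Assay system: Cerulean-Runt domain; Medium: Tris pH 7.5 buffer with BSA; Measure: loss of energy transfer signal; Controls: 5 µM unlabeled CBFb as full-inhibition high control; Incubation: protein complex preformed 1 h, compound exposure 1 h, room temperature, dark.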
Runt-SMMHC FRET – Runt domain-CBFb-SMMHC interaction inhibition; Q01196+Q13951; Cerulean-Runt/Venus-CBFb-SMMHC FRET ratio 530/480, 1 h; inhibition, % at 20 µM; 220,000 tested, 0.74% active; AID 1434;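 active = mean inhibition across duplicate retests at 20 µM reaching about 50%, limit read from the data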;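 note: inhibitors lower the FRET ratio by blocking Runt binding to CBFb-SMMHC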
Runt-CBFb TRFRET – inhibitors of human RUNX1 Runt domain binding to CBFb; AID 1502; TR-FRET RUNX1 Runt domain-CBFb binding; inhibition, % at 20 µM; 480 tested, 20% active; shares compounds with Runt-CBFb FRET; in the data active = inhibition above about 40%
Numbers stand for hits; - = inactive; ? = inconclusive; . = no result given; + = active, no number. A selection: hits, their analogues and other compounds. The true share with any hit is near 1.5%.

SMILES | Hck Nef HTS | RanGTP-Impb inh | CaV13 FRET inh | Runt-CBFb FRET | Runt-SMMHC FRET | Runt-CBFb TRFRET
O=C(NCc1ccccc1)c1nccnc1CO | . | - | - | . | . | .
NC(=O)c1cccc(S(=O)(=O)N2CCCCC2)c1 | - | - | - | - | - | .
Cc1cccnc1Nc1nc(-c2ccc(O)c(O)c2)cs1 | - | - | - | 65 | 52 | -
CCCOC(=O)C1=C(C)NC2=C(C(=O)CC(C)(C)C2)C1c1cccnc1 (centres undefined) | - | ? | - | 63 | 127 | -
COc1ccc(Cl)cc1NC(=O)CSc1nc(=O)n(CCN(C)C)c2c1CCCC2 | . | - | - | . | . | .
COc1ccccc1CCNC(=O)c1cc(-c2ccccn2)nc2ccc(Br)cc12 | - | - | . | - | - | .
CCCc1cc(=O)oc2c(CN3CCCC3)c(O)ccc12 | 93 | - | . | 54 | 122 | -
CCOC(=O)c1cc2c(=O)n3cccc(C)c3nc2n(CCOC)c1=NC(C)=O | 87 | 70 | - | 94 | 87 | -
C=C(c1ccccc1Cl)[n+]1ccccc1 | . | - | - | . | . | .
O=C(CSc1ncnc2ccccc12)c1ccco1 | - | ? | . | 59 | 116 | 42
COc1ccc(Nc2nc(N3CCCCC3)c3ccccc3n2)cc1 | - | - | . | - | - | .
CNC(=O)/C(C#N)=C/c1c(N(Cc2ccccc2)Cc2ccccc2)nc2c(C)cccn2c1=O | - | - | - | 62 | 115 | -
CC(=O)c1ccc(OC(=O)CCc2nc3ccccc3s2)cc1 | - | - | - | 59 | - | 42
Cc1sc(NC(=O)C2CCCCC2)c(C#N)c1-c1ccccc1 | - | - | - | - | - | .
CC(=O)N=c1c(C#N)cc2c(=O)n3ccccc3nc2n1CCCOC(C)C | 56 | 102 | + | 76 | 82 | -
CNCc1ccccc1Sc1cc(O)ccc1O | - | . | - | 52 | - | -
COc1ccc(C2=CC(=O)C=CC2=O)cc1 | 70 | - | . | 68 | 86 | -
CCOC(=O)c1ccc(N2C(=O)c3n[nH]c(-c4ccco4)c3C2c2ccc([N+](=O)[O-])cc2)cc1 (centres undefined) | - | - | - | 68 | - | -
COc1cc2c(NCCCCCO)ncnc2c(OC)c1OC | . | . | - | . | . | .
CSc1ccccc1NS(=O)(=O)c1cccc2nonc12 | . | - | . | . | . | .
CCOC(=O)c1sc(Nc2nc3c(F)cccc3s2)cc1C | - | - | - | 98 | 148 | -
COc1ccc(C2CC(=O)N3CN(c4ccc(C)c(Cl)c4)CSC3=C2C#N)cc1OC (centres undefined) | - | - | - | 59 | 100 | -
COc1ccc2c(c1O)-c1ccccc1CCN(C)C2 | - | - | . | - | - | .
CCOC(=O)c1c(NC(C)=O)sc2c1CCC(C=O)=C2Sc1ccccc1 | - | - | - | 53 | - | -
Cn1c(CNC(=O)c2ccco2)nnc1SCC(=O)c1ccc(F)cc1 | . | - | - | . | . | .
SMILES | Hck Nef HTS | RanGTP-Impb inh | CaV13 FRET inh | Runt-CBFb FRET | Runt-SMMHC FRET | Runt-CBFb TRFRET
Cc1cc(=O)oc2c(CN3CCC(C)CC3)c(O)c(Cl)cc12 | 118 | . | - | 77 | 140 | 41
O=C(Nc1ccccc1Cl)c1cc(C2CCCCN2C(=O)c2ccccc2)on1 (centres undefined) | . | . | - | . | . | .
COc1cc2c(cc1OC)CN(Cc1ccc(C)cc1)CC2 | . | ? | - | . | . | .
Clc1cccc(Nc2c3c(nc4ncnn24)CCC3)c1 | - | - | - | 54 | - | -
COc1ccc(C2c3ccc(O)cc3Oc3ncn4nc(-c5ccccn5)nc4c32)cc1 (centres undefined) | - | ? | 54 | 53 | . | -
COc1ccc(N2CSC3=C(C#N)C(c4ccc(OC)c(OC)c4)CC(=O)N3C2)c(OC)c1 (centres undefined) | - | - | - | - | - | .
COc1ccc(CN2CCN(c3ccccc3OC)CC2)cc1OC | . | - | - | . | . | .
O=C(O)CN1CCNCCN(CC(=O)O)CCNCC1 | . | . | - | . | . | .
CC(C)c1cc(C(=O)OCC(=O)NC2CC2)c(O)c(C(C)C)c1 | . | . | - | . | . | .
COc1cccc2cc(C(=O)N3CCN(C45CC6CC(CC(C6)C4)C5)CC3)c(=O)oc12 | - | 53 | . | 60 | - | -
CC1(C(=O)Nc2ccc3nc[nH]c3c2)CCN1C(=O)C1(c2ccccc2)CCCC1 (centres undefined) | . | . | - | . | . | .
O=C(Cn1c(=O)n(Cc2ccco2)c(=O)c2cc(Cl)ccc21)NCC1CCCO1 (centres undefined) | - | - | - | - | - | .
COc1ccccc1N1CCN(c2nc3ccccc3nc2C(C#N)C(=O)OC(C)C)CC1 (centres undefined) | - | - | - | - | - | .
COc1ccccc1NS(=O)(=O)c1cc(NC(=O)c2cccs2)ccc1N1CCCC1 | - | - | - | 50 | - | -
c1ccc(C2CC(c3cccs3)=NN2c2ccccc2)cc1 (centres undefined) | - | - | - | 51 | 84 | -
CCOCCCn1c(=N)c(C(=O)NCc2ccc3c(c2)OCO3)cc2c(=O)n3ccccc3nc21 | - | 29 | - | 51 | 125 | -
Cn1c(N)c(C(=O)CSc2nn(-c3ccccc3)c(=S)s2)c(=O)n(C)c1=O | . | . | - | . | . | .
Cc1cc(C)c2c(n1)sc1c(O)cc(=O)[nH]c12 | - | - | - | 52 | - | -
CCC1CCc2sc(C(=O)N(C)CC(=O)Nc3ccc(N4CCOCC4)cc3)cc2C1 (centres undefined) | . | ? | - | . | . | .
CCN(CC)c1ccc2cc(-c3nc(-c4cc5ccccc5oc4=O)cs3)c(=O)oc2c1 | . | . | - | . | . | .
CC1CC/C(=N/Nc2ccccc2)C(=O)N1 (centres undefined) | - | - | - | 51 | - | -
COc1ccc(CN(C)C(=O)c2ccc(Cl)c(S(=O)(=O)NCc3cccnc3)c2)cc1F | . | . | - | . | . | .
O=C(Cn1c(=O)n(Cc2ccc(F)cc2)c(=O)c2ccccc21)NCC1CCCO1 (centres undefined) | . | - | - | . | . | .
COc1cc(C2C3=C(CC(C)(C)CC3=O)Nc3c2c(=O)[nH]c(=O)n3Cc2ccccc2)ccc1O (centres undefined) | - | ? | - | 76 | 115 | -
Cc1occc1-c1nnc(SCC(=O)N(C)c2ccccc2)o1 | . | . | - | . | . | .
O=C(COc1cccc(Cl)c1Cl)Nc1ccc2c(c1)CCC2 | - | - | - | 63 | - | -
C=CCN1C=C/C(=C\C=C(C#N)C#N)c2ccccc21 | - | - | - | - | - | .
